# The source made the active and inactive calls. No cut-off for these calls is given here.
# Assays:
# [1] = tested on: MC3T3-E1; assay: Inhibition of antiapoptotic activity in mouse MC3T3-E1 cells at 1 uM after 48 hrs in presence of BMP2-specific neutralizing antibody; type: functional, cell-based
# [2] = biological target: T1, Alkaline phosphatase (Mus musculus) (UniProt Q9EQ79); assay: Inhibition of induction of ALP activity in mouse MC3T3-E1 cells at 1 uM after 48 hrs in presence of BMP2-specific neutralizing antibody; type: cell-based
# T1 sequence (whole entry): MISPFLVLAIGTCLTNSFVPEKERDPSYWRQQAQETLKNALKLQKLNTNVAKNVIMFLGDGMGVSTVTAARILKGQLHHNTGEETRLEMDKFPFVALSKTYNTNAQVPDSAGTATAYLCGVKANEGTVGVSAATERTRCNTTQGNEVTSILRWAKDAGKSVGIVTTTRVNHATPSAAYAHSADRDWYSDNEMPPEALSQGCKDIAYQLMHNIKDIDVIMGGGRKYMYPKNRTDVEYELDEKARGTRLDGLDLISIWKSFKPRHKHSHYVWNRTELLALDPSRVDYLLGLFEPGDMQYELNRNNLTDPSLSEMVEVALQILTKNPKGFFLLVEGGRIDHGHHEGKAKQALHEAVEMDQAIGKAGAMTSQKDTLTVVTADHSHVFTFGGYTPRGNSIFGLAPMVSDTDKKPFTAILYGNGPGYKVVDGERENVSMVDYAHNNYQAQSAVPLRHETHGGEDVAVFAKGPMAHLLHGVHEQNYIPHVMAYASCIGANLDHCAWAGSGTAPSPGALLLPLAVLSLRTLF
# [3] = tested on: MC3T3-E1; assay: Induction of ER association with BMP2 promoter in mouse MC3T3-E1 cells at 1 uM by ChiP assay; type: functional, cell-based
# Summary of the method: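 MC3T3-E1 cells ± 1 μm, formaldehyde-fixed; ChIP with transcription factor antibodies and protein G magnetic beads; BMP-2 promoter quantified by real-time PCR (45 cycles); ratio of IP to input Ct values.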
# [4] = tested on: Osteoblast; assay: Effect on MAD homolog 4 gene expression in rat primary osteoblast cells assessed as expression ratio of treated to untreated control by microarray analysis; type: functional
# [5] = tested on: Osteoblast; assay: Effect on cathepsin K gene expression in rat primary osteoblast cells assessed as expression ratio of treated to untreated control by microarray analysis; type: functional
# [6] = tested on: MC3T3-E1; assay: Reversal of induction in ER.DNA complex in mouse MC3T3-E1 cells at 1 uM by RT-PCR in presence of tamoxifen; type: functional, cell-based
# Summary of the method: (§1)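 BMP-2 promoter quantified by real-time PCR (45 cycles, 61 °C anneal), reported as IP-to-input Ct ratio. DN-Src by 3 μg vector, PP2 at 10 μM; ICI182780 and tamoxifen at indicated concentrations.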
# [7] = tested on: MC3T3-E1; assay: Reversal of induction in ER.DNA complex in mouse MC3T3-E1 cells at 1 uM by RT-PCR in presence of ICI-182780; type: functional, cell-based; summary of the method: as §1
# [8] = tested on: Osteoblast; assay: Effect on FMS-like tyrosine kinase 1 gene expression in rat primary osteoblast cells assessed as expression ratio of treated to untreated control by microarray analysis; type: functional
# [9] = tested on: Osteoblast; assay: Effect on procollagen 4 alpha 2 gene expression in rat primary osteoblast cells assessed as expression ratio of treated to untreated control by microarray analysis; type: functional
# Summary of the method: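 Resveratrol-treated and vehicle-treated primary osteoblasts were profiled on a mouse osteogenesis-focused cDNA array (GEArray Q series) built to track gene expression during osteogenic differentiation. Each gene's signal in treated cells was expressed as a ratio to untreated control.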
# [10] = tested on: MC3T3-E1; assay: Increase in BMP2 mRNA levels in mouse MC3T3-E1 cells at 1 uM by RT-PCR method; type: functional, cell-based; conditions: TDE = time-dependent effect
# Summary of the method: (§2)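 Cells treated with 1 μm for 48 h; BMP-2 mRNA measured by quantitative real-time RT-PCR (SYBR Green, 0.5 μm each primer, 4 mm MgCl2, fluorescence read at 82 °C) and normalized.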
# [11] = tested on: Osteoblast; assay: Increase in BMP2 mRNA levels in rat primary osteoblast cells at 1 uM by RT-PCR method; type: functional, cell-based; summary of the method: as §2
# [12] = tested on: Rattus norvegicus; assay: Increase in serum BMP2 levels in orally dosed ovariectomized Wistar rat after 10 weeks by ELISA relative to sham operated control; type: functional, organism-based
# Summary of the method: (§3)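 Ovariectomized rats given indicated doses or estrogen by oral feeding; serum BMP-2 by ELISA 10 weeks after surgery; compared with sham-operated group; n = 8/group, means ± S.D.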
# [13] = Reversal of increase in BMP2 expression in mouse MC3T3-E1 cells expressing pBMP2/mERE mutant at 1 uM after 4 hrs by luciferase method; type: functional, cell-based
# [14] = biological target: T2, Estrogen receptor (Mus musculus) (UniProt P19785); assay: Reversal of increase in DNA-binding activity of ERalpha in nuclear extracts of mouse MC3T3-E1 cells by electrophoretic mobility shift assays in presence of short interfering ER alpha-RNA; type: cell-based
# T2 sequence (whole entry): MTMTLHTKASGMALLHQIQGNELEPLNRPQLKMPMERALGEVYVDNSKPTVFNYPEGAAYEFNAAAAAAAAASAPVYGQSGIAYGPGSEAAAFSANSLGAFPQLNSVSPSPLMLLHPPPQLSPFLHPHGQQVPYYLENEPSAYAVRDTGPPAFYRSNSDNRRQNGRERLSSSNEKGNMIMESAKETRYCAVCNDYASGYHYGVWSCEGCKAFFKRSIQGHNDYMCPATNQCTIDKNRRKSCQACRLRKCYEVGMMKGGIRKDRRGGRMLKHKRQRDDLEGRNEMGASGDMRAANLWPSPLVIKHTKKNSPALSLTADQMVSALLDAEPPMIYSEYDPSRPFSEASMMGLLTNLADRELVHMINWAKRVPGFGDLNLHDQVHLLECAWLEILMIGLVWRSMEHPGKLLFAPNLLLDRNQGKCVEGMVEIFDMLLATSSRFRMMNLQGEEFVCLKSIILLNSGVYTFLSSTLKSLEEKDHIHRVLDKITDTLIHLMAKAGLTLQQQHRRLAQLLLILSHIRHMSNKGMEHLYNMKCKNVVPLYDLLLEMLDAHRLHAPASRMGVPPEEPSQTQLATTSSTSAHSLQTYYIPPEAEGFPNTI
# Summary of the method: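 Nuclear extracts of MC3T3-E1 cells. ER-binding probe [α-32P]dCTP end-labeled, 20-min binding at room temperature, 5-fold unlabeled competitor where used. Complexes resolved on 5% nondenaturing PAGE in Tris-borate-EDTA pH 8.3, then autoradiography.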
# [15] = tested on: Rattus norvegicus; assay: Increase in serum BMP2 levels in ovariectomized Wistar rat at 10 mg/kg, po after 10 weeks by ELISA relative to sham operated control; type: functional, organism-based; design: dose 10 mg/kg; summary of the method: as §3
# [16] = Reversal of increase in pBMP2 expression in mouse MC3T3-E1 cells at 1 uM by luciferase method in presence of PP2; type: functional, cell-based
# Summary of the method: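 BMP-2 promoter activity measured by dual-luciferase assay and expressed relative to the untreated vector control.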
# [17] = tested on: Osteoblast; assay: Effect on ubiquitin-conjugating enzyme E2D 3 gene expression in rat primary osteoblast cells assessed as expression ratio of treated to untreated control by microarray analysis; type: functional
# Summary of the method: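 GEArray Q series Mouse Osteogenesis cDNA array profiling osteogenic-differentiation genes in treated versus vehicle-treated primary osteoblasts.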
smiles,measurement,setting,value
Oc1ccc(/C=C/c2cc(O)cc(O)c2)cc1 [RESVERATROL],Activity,[1],Active
same,Activity,[2],Active
same,Activity,[3],Active
same,Ratio,[4],2.63
same,Ratio,[5],5.6
same,Activity,[6],Dose-dependent effect
same,Activity,[7],Dose-dependent effect
same,Ratio,[8],0.41
same,Ratio,[9],4.48
same,Activity,[10],tde
same,Activity,[11],Active
same,Activity,[12],Active
same,Activity,[13],80%
same,Activity,[14],Active
same,Activity,[15],Active
same,Activity,[16],Active
same,Ratio,[17],3.73

# Reference: ChEMBL document CHEMBL1156469 (2007)
